Data published in ChEMBL document CHEMBL1135737, “Water stability and cytotoxic activity relationship of a series of ferrocenium derivatives. ESR insights on the radical production during the degradation process” (J Med Chem, 2002).

Assays:
[1] = system: MCF7; assay: In vitro cytotoxicity of compound against MCF-7 cell line expressed as percent of viable cells compared to untreated control at a concentration of 10 uM; assay type: functional, cell-based; details: Homo sapiens
In short: (§1)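 First screen: exponential-phase MCF-7 cells (DMEM with 25 mM HEPES, 10% FCS, 37 °C, 5% CO2), 250000/well, given the ferrocenium salt 5–500 μM continuously for 48 h from 24 h after seeding. MTT (5 mg/mL in saline) added for 60 min; formazan read at 570 nm with 690 nm correction. Percent viable versus untreated control; mean of three replications.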

[2] = system: MCF7; assay: In vitro cytotoxicity of compound against MCF-7 cell line expressed as percent of viable cells compared to untreated control at a concentration of 500 uM; assay type: functional, cell-based; details: Homo sapiens; in short: as §1
[3] = system: MCF7; assay: In vitro cytotoxicity of compound against MCF-7 cell line expressed as percent of viable cells compared to untreated control at a concentration of 100 uM; assay type: functional, cell-based; details: Homo sapiens; in short: as §1
[4] = system: MCF7; assay: In vitro cytotoxicity of compound against MCF-7 cell line expressed as percent of viable cells compared to untreated control at a concentration of 5 uM; assay type: functional, cell-based; details: Homo sapiens; in short: as §1
[5] = system: MCF7; assay: In vitro cytotoxicity of compound against MCF-7 cell line expressed as percent of viable cells compared to untreated control at a concentration of 50 uM; assay type: functional, cell-based; details: Homo sapiens; in short: as §1
[6] = system: MCF7; assay: Concentration required to reduce to 50% the number of MCF-7 cells with respect to untreated control after exposure to compound for 24 h; assay type: functional, cell-based, Homo sapiens
In short: (§2)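 MCF-7 cells (DMEM with 25 mM HEPES, 2 mM L-glutamine, 10% FCS; 37 °C, 5% CO2) in exponential growth, 250000 cells/well, dosed after 24 h at 10, 50, 100, 500 μM for 2, 12, 24 or 48 h. Medium then replaced; MTT read at 570 nm (690 nm background) 5 days from start, versus time-matched washed control. IC50 from three replications.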

[7] = system: MCF7; assay: In vitro cytotoxicity against MCF-7 cell line expressed as percent of viable cells compared to untreated control at a concentration of 50 uM; assay type: functional, cell-based; details: Homo sapiens
In short: (§3)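 Exponential-phase MCF-7 cells, grown in DMEM with 25 mM HEPES, 2 mM L-glutamine and 10% FCS at 37 °C and 5% CO2, were seeded at 250000 cells/well. After 24 h they got a single agent for 24 h at 10, 20, 35, 50 or 70 μM, then fresh medium. Viability was read by MTT (570 nm, 690 nm background) 5 days from treatment start, as % of untreated control.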

[8] = system: MCF7; assay: In vitro cytotoxicity against MCF-7 cell line expressed as percent of viable cells compared to untreated control at a concentration of 10 uM; assay type: functional, cell-based; details: Homo sapiens; in short: as §3
[9] = system: MCF7; assay: In vitro cytotoxicity against MCF-7 cell line expressed as percent of viable cells compared to untreated control at a concentration of 20 uM; assay type: functional, cell-based; details: Homo sapiens; in short: as §3
[10] = system: MCF7; assay: In vitro cytotoxicity against MCF-7 cell line expressed as percent of viable cells compared to untreated control at a concentration of 35 uM; assay type: functional, cell-based; details: Homo sapiens; in short: as §3
[11] = system: MCF7; assay: In vitro cytotoxicity against MCF-7 cell line expressed as percent of viable cells compared to untreated control at a concentration of 70 uM; assay type: functional, cell-based; details: Homo sapiens; in short: as §3
[12] = system: MCF7; assay: Concentration required to reduce to 50% the number of MCF-7 cells with respect to untreated control after exposure to compound for 2 h; assay type: functional, cell-based, Homo sapiens; in short: as §2
[13] = system: MCF7; assay: Concentration required to reduce to 50% the number of MCF-7 cells with respect to untreated control after exposure to compound for 12 h; assay type: functional, cell-based, Homo sapiens; in short: as §2
[14] = system: MCF7; assay: Concentration required to reduce to 50% the number of MCF-7 cells with respect to untreated control after exposure to compound for 48 h; assay type: functional, cell-based, Homo sapiens; in short: as §2
[15] = system: MCF7; assay: In vitro cytotoxicity against MCF-7 cell line expressed as percent of viable cells compared to untreated control at a concentration of 100 uM for 24 h; assay type: functional, cell-based; details: Homo sapiens
In short: (§4)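 Viability in MCF-7 cells (DMEM, 25 mM HEPES, 10% FCS, 37 °C, 5% CO2) seeded 250000/well and treated after 24 h for 24 h. Medium then replaced with fresh; MTT formazan read at 570 nm minus 690 nm, 5 days after treatment start. Percent of the untreated control washed at the same time; mean of three independent experiments.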

[16] = system: MCF7; assay: In vitro cytotoxicity against MCF-7 cell line as percent of viable cells compared to control at a concentration of 30 uM; assay type: functional, cell-based; details: Homo sapiens
[17] = system: MCF7; assay: In vitro cytotoxicity against MCF-7 cell line as percent of viable cells compared to control at a concentration of 40 uM; assay type: functional, cell-based; details: Homo sapiens
[18] = system: MCF7; assay: In vitro cytotoxicity against MCF-7 cell line expressed as percent of viable cells compared to untreated control at a concentration of 50 uM for 24 h; assay type: functional, cell-based; details: Homo sapiens; in short: as §4
[19] = system: MCF7; assay: In vitro cytotoxicity against MCF-7 cell line as percent of viable cells compared to control at a concentration of 5 uM; assay type: functional, cell-based; details: Homo sapiens
[20] = system: MCF7; assay: In vitro cytotoxicity against MCF-7 cell line expressed as percent of viable cells compared to untreated control at a concentration of 500 uM for 24 h; assay type: functional, cell-based; details: Homo sapiens; in short: as §4
[21] = system: MCF7; assay: In vitro cytotoxicity against MCF-7 cell line as percent of viable cells compared to control at a concentration of 20 uM; assay type: functional, cell-based; details: Homo sapiens
[22] = system: MCF7; assay: In vitro cytotoxicity against MCF-7 cell line expressed as percent of viable cells compared to untreated control at a concentration of 10 uM for 24 h; assay type: functional, cell-based; details: Homo sapiens; in short: as §4
[23] = system: MCF7; assay: In vitro cytotoxicity against MCF-7 cell line as percent of viable cells compared to control at a concentration of 15 uM; assay type: functional, cell-based; details: Homo sapiens
[24] = system: MCF7; assay: In vitro cytotoxicity against MCF-7 cell line as percent of viable cells compared to control at a concentration of 10 uM; assay type: functional, cell-based; details: Homo sapiens

Substance	Viable cells [1] [%]	Viable cells [2] [%]	Viable cells [3] [%]	Viable cells [4] [%]	Viable cells [5] [%]	IC50 [6] [µM]	other results
1,1'-dimethylferrocenium tetrafluoroborate	100	17	90	99	93	–	–
BLEOMYCIN [listing 1 of 2 here]	–	–	–	–	–	53	–
BLEOMYCIN [listing 2 of 2 here]	–	–	–	–	–	–	Viable cells [7]: 48%; Viable cells [8]: 69%; Viable cells [9]: 65%; Viable cells [10]: 57%; Viable cells [11]: 51%
DECAMETHYLFERROCENIUM TETRAFLUOROBORATE	–	–	–	–	–	58	IC50 [12]: 86 µM; IC50 [13]: 74 µM; IC50 [14]: 35 µM
FERROCENIUM TETRAFLUOROBORATE [listing 1 of 2 here]	–	–	–	–	–	256	IC50 [12]: 308 µM; IC50 [13]: 238 µM; IC50 [14]: 249 µM
FERROCENIUM TETRAFLUOROBORATE [listing 2 of 2 here]	98	13	99	100	100	–	–
FERROCENIUMBORONIC ACID TETRAFLUOROBORATE	101	8	98	102	101	–	–
[sequence] ACID TETRAFLUOROBORATE	98	17	97	100	97	–	–
[sequence] TETRAFLUOROBORATE	88	11	10	100	32	–	Viable cells [15]: 14%; Viable cells [16]: 7%; Viable cells [17]: 3%; Viable cells [18]: 64%; Viable cells [19]: 94%; Viable cells [20]: 4%; Viable cells [21]: 13%; Viable cells [22]: 99%; Viable cells [23]: 34%; Viable cells [24]: 88%
